Experimental findings from ChEMBL document CHEMBL1152325, “Antioxidant and anticholinesterase activity evaluation of ent-kaurane diterpenoids from Sideritis arguta” (J Nat Prod, 2009) are described below.

The nature of assay [1]: Antioxidant activity against beta-carotene and linoleic acid assessed as inhibition of bleaching of beta-carotene. Format: functional. In outline: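 β-Carotene–linoleic acid model system on extracts and isolated diterpenoids. Bleaching inhibition was measured at four concentrations in triplicate, reported as mean ± SD. IC50 in µg/mL.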
Assay [2] concerns Radical scavenging activity. The assay can be described thus: Antioxidant activity assessed as DPPH radical scavenging activity. In kind it is functional. In outline:
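DPPH free-radical scavenging by the Blois method on extracts and diterpenoids. Tested at four concentrations in triplicate analyses, given as mean ± SD. Results expressed as IC50 (µg/mL).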
A general note: Loss of DPPH colour is used to gauge radical scavenging.

A short description of assay [3]: Antioxidant activity assessed as superoxide radical scavenging activity by phenazin methosulphate-NADH-NBT assay. Format: functional. A digest of the protocol: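 Superoxide-anion scavenging by the NADH-PMS-NBT method after Liu et al. Extracts and diterpenoids were tested at four concentrations in triplicate, as mean ± SD. IC50 reported in µg/mL.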
In a further assay the target is Acetylcholinesterase (Homo sapiens, UniProt P22303). The assay can be described thus: Inhibition of AChE by spectrophotometry.
Acetylcholinesterase, sequence (P22303 whole entry): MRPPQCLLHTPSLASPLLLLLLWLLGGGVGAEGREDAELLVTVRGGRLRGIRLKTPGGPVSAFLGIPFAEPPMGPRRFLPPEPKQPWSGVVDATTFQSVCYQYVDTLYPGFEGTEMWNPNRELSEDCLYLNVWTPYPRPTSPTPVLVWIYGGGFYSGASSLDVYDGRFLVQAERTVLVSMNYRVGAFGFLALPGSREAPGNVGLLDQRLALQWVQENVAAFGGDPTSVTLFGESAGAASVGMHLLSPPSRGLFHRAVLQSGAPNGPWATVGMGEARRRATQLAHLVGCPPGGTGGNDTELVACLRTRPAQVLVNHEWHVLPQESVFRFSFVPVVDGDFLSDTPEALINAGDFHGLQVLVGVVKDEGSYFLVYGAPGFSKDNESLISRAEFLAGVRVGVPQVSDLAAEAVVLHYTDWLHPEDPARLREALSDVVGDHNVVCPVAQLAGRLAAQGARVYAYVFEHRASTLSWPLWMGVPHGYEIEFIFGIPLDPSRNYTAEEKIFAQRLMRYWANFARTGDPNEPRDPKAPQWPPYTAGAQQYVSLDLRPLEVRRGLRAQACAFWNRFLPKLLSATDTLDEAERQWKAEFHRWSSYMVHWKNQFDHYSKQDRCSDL
For another assay, the target named is Cholinesterase (Homo sapiens, UniProt P06276). The assay can be described thus: Inhibition of BChE by spectrophotometry.
Cholinesterase, sequence (P06276 whole entry): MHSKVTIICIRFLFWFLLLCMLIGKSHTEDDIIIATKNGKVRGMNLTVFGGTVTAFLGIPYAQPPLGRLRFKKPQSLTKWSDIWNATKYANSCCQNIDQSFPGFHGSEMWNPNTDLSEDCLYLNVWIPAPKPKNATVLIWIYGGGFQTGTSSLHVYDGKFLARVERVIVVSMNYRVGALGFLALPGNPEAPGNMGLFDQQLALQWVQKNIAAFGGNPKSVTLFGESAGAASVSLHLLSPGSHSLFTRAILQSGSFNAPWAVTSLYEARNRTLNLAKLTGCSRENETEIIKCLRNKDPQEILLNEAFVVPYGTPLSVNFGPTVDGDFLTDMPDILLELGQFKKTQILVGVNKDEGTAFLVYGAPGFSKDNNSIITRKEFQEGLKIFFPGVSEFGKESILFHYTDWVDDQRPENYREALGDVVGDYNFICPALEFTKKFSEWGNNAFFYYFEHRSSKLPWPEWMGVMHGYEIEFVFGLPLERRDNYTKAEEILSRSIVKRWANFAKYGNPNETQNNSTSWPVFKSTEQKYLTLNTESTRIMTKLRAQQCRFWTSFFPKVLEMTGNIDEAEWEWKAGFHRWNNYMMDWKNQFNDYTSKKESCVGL

Some results are limits rather than exact numbers.

Broadly, the IC50 is the point on the concentration scale where inhibition reaches its midpoint. As to `C=C1C[C@]23C[C@H]1CC[C@H]2[C@]1(C)CCC[C@](C)(CO)[C@@H]1C[C@@H]3O`, the half-inhibitory concentration (IC50) in assay [1] was 43.1 µg/mL; in assay [2], “Not Active”; in assay [3] it was “Not Active”; at Acetylcholinesterase (read-out: IC50), 22.8 µM; on Cholinesterase, 21.1 µM.
As to `Cc1c(C)c2c(c(C)c1O)CC[C@@](C)(CCC[C@H](C)CCC[C@H](C)CCCC(C)C)O2` [ALPHA-TOCOPHEROL], the IC50 was 2.1 µg/mL in assay [1] and 12.26 µg/mL in assay [2].
In the case of `COc1ccc(O)c(C(C)(C)C)c1.COc1ccc(O)cc1C(C)(C)C` [BUTYLATED HYDROXYANISOLE], the figures for the half-maximal inhibitory concentration (IC50) in assay [1], in assay [2] and in assay [3] (read-out: IC50) were 1.5 µg/mL, 5.88 µg/mL and 27.1 µM, respectively.
For `Cc1cc(C(C)(C)C)c(O)c(C(C)(C)C)c1` [BUTYLATED HYDROXYTOLUENE], the results for the IC50 in assay [1] and in assay [2] were 1.3 µg/mL and 66.73 µg/mL, respectively.
Consider `CC(=O)OC[C@@]1(C)CCC[C@]2(C)[C@H]1C[C@H](OC(C)=O)[C@@]13C[C@@H](CC[C@@H]21)[C@](C)(O)C3` [DIACETYLDISTANOL], for which the concentration for half-maximal inhibition (IC50) was over 200 µM in assay [1] (read-out: IC50); over 200 µM in assay [2] (read-out: IC50); over 200 µM in assay [3] (read-out: IC50); “Not Active” against Acetylcholinesterase; 176 µM on Cholinesterase.
Take `C=C1[C@@H]2CC[C@H]3[C@]4(C)CCC[C@](C)(CO)[C@@H]4C[C@H](O)[C@]3(C2)[C@@H]1O` [EUBOTRIOL]: the IC50 in assay [1] (read-out: IC50) was over 200 µM; in assay [2] (read-out: IC50), over 200 µM; in assay [3] (read-out: IC50) it was over 200 µM; against Acetylcholinesterase, “Not Active”; against Cholinesterase, 98.1 µM.
Take `C[C@]1(CO)CCC[C@]2(C)[C@H]1C[C@H](O)[C@@]13C[C@@H](CC[C@@H]21)[C@]1(C)O[C@@H]13` [SIDEROXOL]: the IC50 was over 200 µM in assay [1] (read-out: IC50); over 200 µM in assay [2] (read-out: IC50); over 200 µM in assay [3] (read-out: IC50); 14.5 µM at Acetylcholinesterase (read-out: IC50); 25 µM at Cholinesterase.
Regarding EUBOL, the IC50 in assay [1] (read-out: IC50) is over 200 µM; in assay [2] (read-out: IC50), over 200 µM; in assay [3] (read-out: IC50), over 200 µM; on Acetylcholinesterase it was “Not Active”; at Cholinesterase, 23.2 µM.
As for “ent-7alpha-acetoxy-15alpha,18-dihydroxykaur-16-ene”, the IC50 (in assay [1] (read-out: IC50); in assay [2] (read-out: IC50); in assay [3] (read-out: IC50); on Acetylcholinesterase (read-out: IC50); against Cholinesterase) was over 200 µM throughout.
